Data reported in article PMC4689628 (Organic & biomolecular chemistry, 2016).

Key:
MLL1 SET domain [1] = target: T1, MLL1 SET domain (Homo sapiens, UniProt Q03164); experiment: FL-NAH fluorescence polarization saturation binding, isolated SET domain; conditions: SET Only
Summary of the method: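 The isolated MLL1 SET domain was titrated in increasing concentrations against 50 nM fluorescein-azaadenosylhomocysteine probe. Buffer was 20 mM Tris pH 8.0, 0.01% Triton X-100, 5 mM DTT. Incubation was 30 min at ambient temperature. FP was read at ex 485/em 528 nm. Kd and ΔFPmax came from nonlinear least-squares single-site saturation fit of ΔFP. Mean ± SD, three independent experiments.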

[2] = target: T2, trimeric MLL1 complex (MLL1, RbBP5 and WDR5) (Homo sapiens, UniProt Q03164); experiment: FL-NAH fluorescence polarization saturation binding, trimeric complex
tetrameric MLL1 complex [3] = target: T3, tetrameric MLL1 complex (Homo sapiens, UniProt Q03164); experiment: FL-NAH fluorescence polarization saturation binding, tetrameric complex
T3 sequence (Q03164 3829-3945): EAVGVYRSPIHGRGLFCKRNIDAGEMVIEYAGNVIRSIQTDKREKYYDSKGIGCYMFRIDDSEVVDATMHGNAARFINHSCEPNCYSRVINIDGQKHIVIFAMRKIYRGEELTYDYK
T3 sequence (Q15291 whole entry, further chain): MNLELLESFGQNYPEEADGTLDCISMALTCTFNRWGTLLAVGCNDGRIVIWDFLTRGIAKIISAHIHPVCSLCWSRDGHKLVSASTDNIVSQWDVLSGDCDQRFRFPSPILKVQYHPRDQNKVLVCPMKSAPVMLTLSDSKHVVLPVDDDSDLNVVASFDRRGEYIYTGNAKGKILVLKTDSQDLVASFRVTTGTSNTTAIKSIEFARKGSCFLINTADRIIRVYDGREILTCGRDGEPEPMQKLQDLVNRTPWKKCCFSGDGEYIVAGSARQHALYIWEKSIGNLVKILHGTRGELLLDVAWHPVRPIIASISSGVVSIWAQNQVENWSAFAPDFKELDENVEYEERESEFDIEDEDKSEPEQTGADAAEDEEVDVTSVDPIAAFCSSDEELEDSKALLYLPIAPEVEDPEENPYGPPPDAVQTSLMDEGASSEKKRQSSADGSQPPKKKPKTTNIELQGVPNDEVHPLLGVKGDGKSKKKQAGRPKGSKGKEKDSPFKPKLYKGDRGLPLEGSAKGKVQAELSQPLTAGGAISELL
T3 sequence (Q9UBL3 whole entry, further chain): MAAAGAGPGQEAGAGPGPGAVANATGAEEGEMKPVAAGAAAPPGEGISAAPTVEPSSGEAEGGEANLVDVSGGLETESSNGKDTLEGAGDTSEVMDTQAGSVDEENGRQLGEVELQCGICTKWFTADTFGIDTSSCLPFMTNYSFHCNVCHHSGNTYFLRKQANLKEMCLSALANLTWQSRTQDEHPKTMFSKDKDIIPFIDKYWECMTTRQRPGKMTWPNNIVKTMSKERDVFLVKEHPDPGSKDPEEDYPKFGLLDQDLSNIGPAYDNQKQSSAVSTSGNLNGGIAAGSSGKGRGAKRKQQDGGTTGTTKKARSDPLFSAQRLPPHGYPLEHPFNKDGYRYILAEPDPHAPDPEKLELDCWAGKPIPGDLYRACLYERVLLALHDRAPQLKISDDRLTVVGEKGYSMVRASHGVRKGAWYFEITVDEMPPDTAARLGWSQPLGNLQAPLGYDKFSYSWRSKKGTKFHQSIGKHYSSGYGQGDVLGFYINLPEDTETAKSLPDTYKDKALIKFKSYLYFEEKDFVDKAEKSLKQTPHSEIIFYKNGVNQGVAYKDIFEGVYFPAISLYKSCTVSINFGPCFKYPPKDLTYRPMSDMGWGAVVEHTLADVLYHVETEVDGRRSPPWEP

pentameric MLL1 complex [4] = target: T4, pentameric MLL1 complex (Homo sapiens, UniProt Q03164); experiment: FL-NAH fluorescence polarization saturation binding, pentameric complex
MLL1 SET domain [5] = target: T1, MLL1 SET domain; experiment: saturation-transfer difference; assay type: binding; conditions: Supplementary Figure 2
MLL1 SET domain [6] = target: T1, MLL1 SET domain; experiment: differential static light scattering; assay type: binding; conditions: Supplementary Figure 3
MLL1 SET domain [7] = target: T1, MLL1 SET domain; experiment: FL-NAH displacement FP assay, isolated SET domain; assay type: binding; conditions: for Hill Slope: SET Only, FL-NAH displacement curve
[8] = target: T2, trimeric MLL1 complex (MLL1, RbBP5 and WDR5); experiment: FL-NAH displacement FP assay, trimeric complex; assay type: binding; conditions: for Hill Slope: Trimeric complex, FL-NAH displacement curve
tetrameric MLL1 complex [9] = target: T3, tetrameric MLL1 complex; experiment: FL-NAH displacement FP assay, tetrameric complex; assay type: binding; conditions: for Hill Slope: Tetrameric complex, FL-NAH displacement curve
Summary of the method: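 The tetrameric MLL1 complex was diluted to its own Kd (probe) concentration. It was then incubated 30 min at ambient temperature with 50 nM fluorescein-azaadenosylhomocysteine probe and increasing concentrations of test compound. Buffer was 20 mM Tris pH 8.0, 0.01% Triton X-100, 5 mM DTT. FP was read at ex 485/em 528 nm, in mP. Kdisp and Hill coefficient came from nonlinear least-squares sigmoidal fit. Mean ± SD, ≥3 independent experiments.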

pentameric MLL1 complex [10] = target: T4, pentameric MLL1 complex; experiment: FL-NAH displacement FP assay, pentameric complex; assay type: binding; conditions: for Hill Slope: Pentameric complex, FL-NAH displacement curve
[11] = polarization expressed in mP (methods)

T1 sequence (Q03164 3829-3945 limits assumed): as the sequence (Q03164 3829-3945) above

| Hill Slope (MLL1 SET domain [7]) | Hill Slope [8] | Hill Slope (tetrameric MLL1 complex [9]) | Hill Slope (pentameric MLL1 complex [10]) | increase in potency of FL-NAH displacement, pentameric complex relative to the isolated SET domain (pentameric MLL1 complex [10]; pentameric vs isolated SET domain) [fold] | IC50 (MLL1 SET domain [7]) [µM] | IC50 [8] [µM] | IC50 (tetrameric MLL1 complex [9]) [µM] | IC50 (pentameric MLL1 complex [10]) [µM] | SMILES | Kd (MLL1 SET domain [1]; 50 nM FL-NAH, FP after 30 min) [µM] | ΔFPmax (MLL1 SET domain [1]; [11]) | Kd ([2]; 50 nM FL-NAH, FP after 30 min) [µM] | ΔFPmax [2, 11] | Kd (tetrameric MLL1 complex [3]; 50 nM FL-NAH, FP after 30 min) [µM] | ΔFPmax (tetrameric MLL1 complex [3]; [11]) | Kd (pentameric MLL1 complex [4]; 50 nM FL-NAH, FP after 30 min) [µM] | ΔFPmax (pentameric MLL1 complex [4]; [11]) | binding to MLL1 SET domain alone by STD NMR (MLL1 SET domain [5]) | binding to MLL1 SET domain alone by differential static light scattering (MLL1 SET domain [6]) |
| --- | --- | --- | --- | --- | --- | --- | --- | --- | --- | --- | --- | --- | --- | --- | --- | --- | --- | --- | --- |
| – | – | – | – | – | – | – | – | – | Nc1ncnc2c1ncn2[C@@H]1O[C@H](CN(CC[C@H](N)C(=O)O)Cc2cn(CCNC(=O)c3ccc4c(c3)C(=O)OC43c4ccc(O)cc4Oc4cc(O)ccc43)nn2)[C@@H](O)[C@H]1O [FL-NAH, fluorescein linked with N-adenosylhomocysteine] | 1 ± 0.1 | 240 ± 3 | 7 ± 3 | 260 ± 40 | 1.4 ± 0.4 | 300 ± 30 | 0.2 ± 0.03 | 270 ± 20 | confirmed | confirmed |
| −0.9 ± 0.2 | −1.5 ± 0.3 | −1.9 ± 0.1 | −1.4 ± 0.3 | 20 | – | – | – | – | Nc1ncnc2c1ncn2[C@@H]1O[C@H](CSCC[C@H](N)C(=O)O)[C@@H](O)[C@H]1O [SAH] | – | – | – | – | – | – | – | – | – | – |
| −1.2 ± 0.1 | −1.6 ± 0.4 | −1.7 ± 0.2 | −1.6 ± 0.3 | – | 14 ± 2 | 7 ± 1 | 1 ± 0.1 | 1 ± 0.2 | C[S+](CC[C@H](N)C(=O)[O-])C[C@H]1O[C@@H](n2cnc3c(N)ncnc32)[C@H](O)[C@@H]1O (stereo partly shown) [SAM, S-adenosylmethionine] | – | – | – | – | – | – | – | – | – | – |
| −0.9 ± 0.1 | −1.1 ± 0.3 | −1.2 ± 0.1 | −1.1 ± 0.3 | – | 9 ± 0.2 | 10 ± 2.5 | 2 ± 0.2 | 0.5 ± 0.1 | Nc1ncnc2c1ncn2[C@@H]1O[C@H](C[C@@H](N)CC[C@H](N)C(=O)O)[C@@H](O)[C@H]1O [Sinefungin, sinefungin] | – | – | – | – | – | – | – | – | – | – |
